Converted amounts (≈) assume the structure as drawn.
Columns and labels:
[1] = Cytotoxicity against […] human C8166-CCR5 cells assessed as decrease in cell viability by cell associated dehydrogenase activity assay; format: cell-based
Summary of the method: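 C8166-CCR5 human CD4+ T cells, grown in RPMI 1640 with 10% FBS and antibiotics, seeded at 3 × 10^4 cells per well with compound across a concentration series. Incubated at 37 °C for 72 h. Viability read by cell-associated dehydrogenase activity (CCK-8). Run in duplicate or triplicate. CC50 is the 50% cytostatic concentration.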

[2] = system: Human immunodeficiency virus 1; experiment: Antiviral activity against HIV1 NL4-3 infected human C8166-CCR5 cells assessed as decrease in virus-induced cytopathicity after 72 hrs by cell associated dehydrogenase activity assay; format: functional, organism-based; details: Human immunodeficiency virus 1, NL4-3, C8166-CCR5, 72 h
[3] = system: Human immunodeficiency virus 1; experiment: Antiviral activity against HIV1 3B infected human CCR5 cells assessed as decrease in viral syncytium formation; format: functional, organism-based; details: Human immunodeficiency virus 1, 3B
[4] = target: Protease (Human immunodeficiency virus 1, UniProt Q9YQ12); experiment: Inhibition of HIV1 protease activity
Chain of Protease (Q9YQ12 whole entry): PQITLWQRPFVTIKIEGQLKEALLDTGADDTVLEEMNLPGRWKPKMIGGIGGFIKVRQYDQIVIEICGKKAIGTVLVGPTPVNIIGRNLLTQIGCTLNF

[5] = Selectivity index, ratio of CC50 for human C8166-CCR5 cells to EC50 for HIV1 NL4-3; format: toxicity, cell-based; details: read-out: Ratio CC50/EC50
Summary of the method: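 SI = CC50/EC50. CC50 is from the 72 h CCK-8 viability assay in uninfected C8166-CCR5 cells. EC50 is from supernatant RT activity four days after HIV-1 NL43 infection of the same cells.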

[6] = target: Human immunodeficiency virus type 1 reverse transcriptase (Human immunodeficiency virus 1, UniProt Q72547); experiment: Antiviral activity against HIV1 Reverse transcriptase activity
Summary of the method: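 C8166-CCR5 human CD4+ T cells (3 × 10^4) in RPMI 1640 with 10% FBS were mixed with compound and infected with HIV-1 NL43 inoculum normalized to 1 × 10^5 cpm RT activity, then held at 37 °C. Four days after infection, supernatant RT activity was read with poly(A) template, oligo(dT) primer and [32P]TTP. Run in duplicate or triplicate. EC50 reported.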

[7] = Selectivity index, ratio of CD50 for human MT4 cells to ID50 for HIV1; format: toxicity, cell-based; details: read-out: Selectivity Index

| EC50 [2] | IC50 [4] | Structure (SMILES) | CC50 [1] | selectivity ratio [5] | also measured |
| --- | --- | --- | --- | --- | --- |
| > 100 µg/mL | – | CO[C@H]1CC[C@]2(C)[C@H](CC[C@@]3(C)CC4=CC[C@@H]5C(C)(C)[C@H](O)CC[C@@]5(C)[C@@H]4CC[C@@H]32)C1(C)C | > 100 µg/mL | – | – |
| – | – | CC1=C[C@@H]([C@H](O)[C@H](C)[C@@H]2C[C@@H](O)[C@@]3(O)[C@@H]4CC[C@@H]5C(C)(C)O[C@@H]6CC(=O)O[C@@]56C[C@]4(O)CC[C@@]23C)OC1=O [MICRANDILACTONE C] | > 200 µg/mL | – | EC50 [3]: 7710 µg/mL (≈ 14400 µM) |
| – | 1.7 µM | CC1(C)CC[C@]2(C(=O)NCCCCCC(=O)O)CC[C@]3(C)C(=CC[C@@H]4[C@@]5(C)CC[C@H](OC(=O)CCCCC(=O)O)C(C)(C)[C@@H]5CC[C@]43C)[C@@H]2C1 | – | – | – |
| > 100 µg/mL | – | CO[C@@H]1CC[C@]2(C)[C@H](CC[C@@]3(C)CC4=CC[C@@H]5C(C)(C)[C@H](O)CC[C@@]5(C)[C@@H]4CC[C@@H]32)C1(C)C | > 100 µg/mL | – | – |
| – | 1.7 µM | CC1(C)CC[C@]2(C(=O)NCCCCCC(=O)O)CC[C@]3(C)C(=CC[C@@H]4[C@@]5(C)CC[C@H](O)C(C)(C)[C@@H]5CC[C@]43C)[C@@H]2C1 | – | – | – |
| 5.94 µg/mL (≈ 4.87 µM) | – | CO[C@H]1CC[C@]2(C)[C@H](CC[C@@]3(C)CC4=CC[C@@H]5C(C)(C)[C@H](OC(=O)CCC(=O)OCc6cc(=O)c(OC(=O)CCC(=O)O[C@@H]7CC[C@@]8(C)[C@@H]9CC[C@H]%10[C@@](C)(CC[C@@H]%11C(C)(C)[C@@H](OC)CC[C@]%11%10C)CC9=CC[C@@H]8C7(C)C)co6)CC[C@@]5(C)[C@@H]4CC[C@@H]32)C1(C)C | > 100 µg/mL | > 5000 | – |
| – | – | COc1cc(/C=C/C(=O)O[C@H]2CC[C@]34C[C@]35CC[C@]3(C)[C@@H]([C@H](C)CCC=C(C)C)CC[C@@]3(C)[C@@H]5CC[C@H]4C2(C)C)ccc1O [GAMMA ORYZANOL] | – | – | IC50 [6]: 3.65 µM |
| – | 8 µM | CC1(C)CC[C@]2(C(=O)O)CC[C@]3(C)C(=CC[C@@H]4[C@@]5(C)CC[C@H](O)C(C)(C)[C@@H]5CC[C@]43C)[C@@H]2C1 [OLEANOLIC_ACID] | – | – | – |
| – | 4 µM | CC1(C)CC[C@]2(C(=O)O)CC[C@]3(C)C(=CC[C@@H]4[C@@]5(C)CC[C@H](O)C(C)(C)[C@@H]5CC[C@]43C)[C@@H]2C1 [OLEANOLIC ACID GLUTARYL HEMI ESTER] | – | – | – |
| – | 6 µM | C[C@H]1[C@H](C)CC[C@]2(C(=O)O)CC[C@]3(C)C(=CC[C@@H]4[C@@]5(C)CC[C@H](O)C(C)(C)[C@@H]5CC[C@]43C)[C@H]12 [URSOLIC ACID HYDROGEN MALONATE] | – | – | – |
| 0.12 µg/mL (≈ 0.0984 µM) | – | CO[C@@H]1CC[C@]2(C)[C@H](CC[C@@]3(C)CC4=CC[C@@H]5C(C)(C)[C@H](OC(=O)CCC(=O)OCc6cc(=O)c(OC(=O)CCC(=O)O[C@@H]7CC[C@@]8(C)[C@@H]9CC[C@H]%10[C@@](C)(CC[C@@H]%11C(C)(C)[C@H](OC)CC[C@]%11%10C)CC9=CC[C@@H]8C7(C)C)co6)CC[C@@]5(C)[C@@H]4CC[C@@H]32)C1(C)C | 4.2 µg/mL (≈ 3.44 µM) | 35 | – |
| – | 4 µM | C[C@H]1[C@H](C)CC[C@]2(C(=O)O)CC[C@]3(C)C(=CC[C@@H]4[C@@]5(C)CC[C@H](O)C(C)(C)[C@@H]5CC[C@]43C)[C@H]12 [URSOLIC ACID GLUTARYL HEMI ESTER] | – | – | – |
| 26.6 µg/mL (≈ 31.6 µM) | – | CO[C@@H]1CC[C@]2(C)[C@H](CC[C@@]3(C)CC4=CC[C@@H]5C(C)(C)[C@H](OC(=O)CCC(=O)Oc6cc(-c7oc8cc(O)cc(O)c8c(=O)c7O)ccc6O)CC[C@@]5(C)[C@@H]4CC[C@@H]32)C1(C)C | > 100 µg/mL | 4.8 | – |
| 0.02 µg/mL (≈ 0.0748 µM) | – | Cc1cn([C@H]2C[C@H](N=[N+]=[N-])[C@@H](CO)O2)c(=O)[nH]c1=O [ZIDOVUDINE] | > 100 µg/mL | > 5000 | – |
| – | – | C=C(C)[C@@H]1CC[C@]2(C)CC[C@]3(C)[C@H](CC[C@@H]4[C@@]5(C)CCC(=O)C(C)(C)[C@@H]5CC[C@]43C)[C@@H]12 [LUPENONE] | – | – | IC50 [6]: 4.94 µM |
| – | 8 µM | C[C@H]1[C@H](C)CC[C@]2(C(=O)O)CC[C@]3(C)C(=CC[C@@H]4[C@@]5(C)CC[C@H](O)C(C)(C)[C@@H]5CC[C@]43C)[C@H]12 [URSOLIC ACID] | – | – | – |
| 23.2 µg/mL (≈ 27.6 µM) | – | CO[C@H]1CC[C@]2(C)[C@H](CC[C@@]3(C)CC4=CC[C@@H]5C(C)(C)[C@H](OC(=O)CCC(=O)Oc6cc(-c7oc8cc(O)cc(O)c8c(=O)c7O)ccc6O)CC[C@@]5(C)[C@@H]4CC[C@@H]32)C1(C)C | > 100 µg/mL | > 5000 | – |
| – | – | C=C(CC[C@@H](C)[C@H]1CC[C@@]2(C)[C@@H]3CC[C@H]4C(C)(C)[C@@H](OC(=O)/C=C/c5ccc(O)c(OC)c5)CC[C@@]45C[C@@]35CC[C@]12C)C(C)C | – | – | IC50 [6]: 3.08 µM |
| – | – | CC1(C)[C@@H](O)CC[C@]2(C)[C@H]3C(=O)C=C4[C@@H]5C[C@@](C)(C(=O)O)CC[C@]5(C)CC[C@@]4(C)[C@]3(C)CC[C@@H]12 [ENOXOLONE] | – | – | selectivity ratio [7]: 9.6 |
| – | – | C=C(C)[C@@H]1CC[C@]2(COC(C)=O)CC[C@]3(C)[C@H](CC[C@@H]4[C@@]5(C)CC[C@H](OC(C)=O)C(C)(C)[C@@H]5CC[C@]43C)[C@@H]12 [BETULIN DIACETATE] | – | – | IC50 [6]: 2.66 µM |
| 4.13 µg/mL (≈ 6.07 µM) | – | CO[C@@H]1CC[C@]2(C)[C@H](CC[C@@]3(C)CC4=CC[C@@H]5C(C)(C)[C@H](OC(=O)CCC(=O)Oc6coc(CO)cc6=O)CC[C@@]5(C)[C@@H]4CC[C@@H]32)C1(C)C | 22.2 µg/mL (≈ 32.6 µM) | 5.4 | – |
| 55.4 µg/mL (≈ 68.4 µM) | – | CO[C@H]1CC[C@]2(C)[C@H](CC[C@@]3(C)CC4=CC[C@@H]5C(C)(C)[C@H](OC(=O)CCC(=O)Oc6c(O)cc7oc(-c8ccccc8)cc(=O)c7c6O)CC[C@@]5(C)[C@@H]4CC[C@@H]32)C1(C)C | > 100 µg/mL | 2.3 | – |
| – | – | CC1(C)[C@H](O)CC[C@]2(C)C3=CC[C@@]4(C)[C@@H]5C[C@](C)(COC(=O)c6ccccc6)CC[C@]5(C)CC[C@]4(C)C3=CC[C@@H]12 | – | – | IC50 [6]: 4.04 µM |
| 21.4 µg/mL (≈ 26.5 µM) | – | CO[C@@H]1CC[C@]2(C)[C@H](CC[C@@]3(C)CC4=CC[C@@H]5C(C)(C)[C@H](OC(=O)CCC(=O)Oc6c(O)cc7oc(-c8ccccc8)cc(=O)c7c6O)CC[C@@]5(C)[C@@H]4CC[C@@H]32)C1(C)C | > 100 µg/mL | 4.9 | – |
| 6.75 µg/mL (≈ 9.91 µM) | – | CO[C@H]1CC[C@]2(C)[C@H](CC[C@@]3(C)CC4=CC[C@@H]5C(C)(C)[C@H](OC(=O)CCC(=O)Oc6coc(CO)cc6=O)CC[C@@]5(C)[C@@H]4CC[C@@H]32)C1(C)C | > 100 µg/mL | 86.8 | – |

| Structure (SMILES) | EC50 [2] | IC50 [4] | CC50 [1] | selectivity ratio [5] | also measured |
| --- | --- | --- | --- | --- | --- |
| C=C(C)[C@@H]1CC[C@]2(C(=O)O)CC[C@]3(C)[C@H](CC[C@@H]4[C@@]5(C)CC[C@H](O)C(C)(C)[C@@H]5CC[C@]43C)[C@@H]12 [BETULINIC ACID GLUTARYL HEMI ESTER] | – | 4 µM | – | – | – |

Source: ChEMBL document CHEMBL1782018, “Novel 3alpha-methoxyserrat-14-en-21beta-ol (PJ-1) and 3beta-methoxyserrat-14-en-21beta-ol (PJ-2)-curcumin, kojic acid, quercetin, and baicalein conjugates as HIV agents” (Bioorg Med Chem, 2009)
